Experimental data taken from ChEMBL document CHEMBL3272198, “Preparation and in vitro antifungal activities of some quinolizidine derived hemiaminals and beta-tert-amino sulfides” (1976).
Active and inactive are the calls of the source. The rule behind the calls is not given here.

Legend:
Blastomyces dermatitidis [1] = test: Antifungal activity against Blastomyces dermatitidis Gilchrist & Stokes isolate 1107 at 60 ug/ml after 3 weeks (reference value: 40 mm); assay type: functional; conditions: Gilchrist & Stokes isolate 1107, 504 h, read-out: DIZ
Outline: (§1)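 Mycelial phase grown on Sabouraud dextrose agar at 25°C. Agar pH was set to 6 before the test solution was added and was 5.0-5.5 after. Test solutions contained HOAc and Me2SO, and solvent and blank controls were included. Each quadrant was center-inoculated with a 2 × 2 mm piece of a 2-week-old mycelial culture. Colony diameter was measured weekly for 3 weeks and reported as total increments (mm). Duplicates were run.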

Histoplasma capsulatum [2] = test: Antifungal activity against Histoplasma capsulatum Darling isolate 1098 at 1 ug/ml after 3 weeks (reference value: 28 mm); assay type: functional; conditions: Darling isolate 1098, 504 h, read-out: DIZ
Histoplasma capsulatum [3] = test: Antifungal activity against Histoplasma capsulatum Darling isolate 1106 at 80 ug/ml after 1 week (reference value: 14 mm); assay type: functional; conditions: Darling isolate 1106, 168 h, read-out: DIZ
Histoplasma capsulatum [4] = test: Antifungal activity against Histoplasma capsulatum Darling isolate 1106 at 60 ug/ml after 1 week (reference value: 14 mm); assay type: functional; conditions: Darling isolate 1106, 168 h, read-out: DIZ
Histoplasma capsulatum [5] = test: Antifungal activity against Histoplasma capsulatum Darling isolate 1106 at 40 ug/ml after 1 week (reference value: 14 mm); assay type: functional; conditions: Darling isolate 1106, 168 h, read-out: DIZ
Histoplasma capsulatum [6] = test: Antifungal activity against Histoplasma capsulatum Darling isolate 1106 at 10 ug/ml after 2 weeks (reference value: 25 mm); assay type: functional; conditions: Darling isolate 1106, 336 h, read-out: DIZ
Histoplasma capsulatum [7] = test: Antifungal activity against Histoplasma capsulatum Darling isolate 1106 at 80 ug/ml after 3 weeks (reference value: 31 mm); assay type: functional; conditions: Darling isolate 1106, 504 h, read-out: DIZ
Histoplasma capsulatum [8] = test: Antifungal activity against Histoplasma capsulatum Darling isolate 1106 at 10 ug/ml after 3 weeks (reference value: 31 mm); assay type: functional; conditions: Darling isolate 1106, 504 h, read-out: DIZ
Blastomyces dermatitidis [9] = test: Antifungal activity against Blastomyces dermatitidis Gilchrist & Stokes isolate 1099 at 100 ug/ml after 1 week (reference value: 14 mm); assay type: functional
Blastomyces dermatitidis [10] = test: Antifungal activity against Blastomyces dermatitidis Gilchrist & Stokes isolate 1099 at 80 ug/ml after 1 week (reference value: 14 mm); assay type: functional
Blastomyces dermatitidis [11] = test: Antifungal activity against Blastomyces dermatitidis Gilchrist & Stokes isolate 1099 at 20 ug/ml after 1 week (reference value: 14 mm); assay type: functional; outline: as §1
Blastomyces dermatitidis [12] = test: Antifungal activity against Blastomyces dermatitidis Gilchrist & Stokes isolate 1099 at 60 ug/ml after 2 weeks (reference value: 27 mm); assay type: functional; outline: as §1
Blastomyces dermatitidis [13] = test: Antifungal activity against Blastomyces dermatitidis Gilchrist & Stokes isolate 1099 at 40 ug/ml after 2 weeks (reference value: 27 mm); assay type: functional; conditions: Gilchrist & Stokes isolate 1099, 336 h, read-out: DIZ; outline: as §1
Blastomyces dermatitidis [14] = test: Antifungal activity against Blastomyces dermatitidis Gilchrist & Stokes isolate 1099 at 10 ug/ml after 2 weeks (reference value: 27 mm); assay type: functional; conditions: Gilchrist & Stokes isolate 1099, 336 h, read-out: DIZ; outline: as §1
Blastomyces dermatitidis [15] = test: Antifungal activity against Blastomyces dermatitidis Gilchrist & Stokes isolate 1099 at 60 ug/ml after 3 weeks (reference value: 34 mm); assay type: functional; conditions: Gilchrist & Stokes isolate 1099, 504 h, read-out: DIZ; outline: as §1
Blastomyces dermatitidis [16] = test: Antifungal activity against Blastomyces dermatitidis Gilchrist & Stokes isolate 1099 at 1 ug/ml after 3 weeks (reference value: 34 mm); assay type: functional; conditions: Gilchrist & Stokes isolate 1099, 504 h, read-out: DIZ; outline: as §1
Blastomyces dermatitidis [17] = test: Antifungal activity against Blastomyces dermatitidis Gilchrist & Stokes isolate 1107 at 100 ug/ml after 1 week (reference value: 20 mm); assay type: functional
Blastomyces dermatitidis [18] = test: Antifungal activity against Blastomyces dermatitidis Gilchrist & Stokes isolate 1107 at 40 ug/ml after 1 week (reference value: 20 mm); assay type: functional
Blastomyces dermatitidis [19] = test: Antifungal activity against Blastomyces dermatitidis Gilchrist & Stokes isolate 1107 at 10 ug/ml after 1 week (reference value: 20 mm); assay type: functional; outline: as §1
Blastomyces dermatitidis [20] = test: Antifungal activity against Blastomyces dermatitidis Gilchrist & Stokes isolate 1107 at 1 ug/ml after 1 week (reference value: 20 mm); assay type: functional, organism-based; outline: as §1
Blastomyces dermatitidis [21] = test: Antifungal activity against Blastomyces dermatitidis Gilchrist & Stokes isolate 1107 at 100 ug/ml after 2 weeks (reference value: 35 mm); assay type: functional; conditions: Gilchrist & Stokes isolate 1107, 336 h, read-out: DIZ; outline: as §1
Blastomyces dermatitidis [22] = test: Antifungal activity against Blastomyces dermatitidis Gilchrist & Stokes isolate 1107 at 80 ug/ml after 2 weeks (reference value: 35 mm); assay type: functional; conditions: Gilchrist & Stokes isolate 1107, 336 h, read-out: DIZ; outline: as §1
Blastomyces dermatitidis [23] = test: Antifungal activity against Blastomyces dermatitidis Gilchrist & Stokes isolate 1107 at 40 ug/ml after 2 weeks (reference value: 35 mm); assay type: functional; conditions: Gilchrist & Stokes isolate 1107, 336 h, read-out: DIZ; outline: as §1
Histoplasma capsulatum [24] = test: Antifungal activity against Histoplasma capsulatum Darling isolate 1098 at 100 ug/ml after 1 week (reference value: 12 mm); assay type: functional
Histoplasma capsulatum [25] = test: Antifungal activity against Histoplasma capsulatum Darling isolate 1098 at 60 ug/ml after 1 week (reference value: 12 mm); assay type: functional; conditions: Darling isolate 1098, 168 h, read-out: DIZ
Histoplasma capsulatum [26] = test: Antifungal activity against Histoplasma capsulatum Darling isolate 1098 at 40 ug/ml after 1 week (reference value: 12 mm); assay type: functional; conditions: Darling isolate 1098, 168 h, read-out: DIZ
Histoplasma capsulatum [27] = test: Antifungal activity against Histoplasma capsulatum Darling isolate 1098 at 100 ug/ml after 2 weeks (reference value: 21 mm); assay type: functional; conditions: Darling isolate 1098, 336 h, read-out: DIZ
Histoplasma capsulatum [28] = test: Antifungal activity against Histoplasma capsulatum Darling isolate 1098 at 40 ug/ml after 2 weeks (reference value: 21 mm); assay type: functional; conditions: Darling isolate 1098, 336 h, read-out: DIZ
Histoplasma capsulatum [29] = test: Antifungal activity against Histoplasma capsulatum Darling isolate 1098 at 20 ug/ml after 2 weeks (reference value: 21 mm); assay type: functional; conditions: Darling isolate 1098, 336 h, read-out: DIZ
Histoplasma capsulatum [30] = test: Antifungal activity against Histoplasma capsulatum Darling isolate 1098 at 100 ug/ml after 3 weeks (reference value: 28 mm); assay type: functional; conditions: Darling isolate 1098, 504 h, read-out: DIZ
Blastomyces dermatitidis [31] = test: Antifungal activity against Blastomyces dermatitidis Gilchrist & Stokes isolate 1107 at 20 ug/ml after 3 weeks (reference value: 40 mm); assay type: functional; conditions: Gilchrist & Stokes isolate 1107, 504 h, read-out: DIZ
Histoplasma capsulatum [32] = test: Antifungal activity against Histoplasma capsulatum Darling isolate 1106 at 20 ug/ml after 3 weeks (reference value: 31 mm); assay type: functional; conditions: Darling isolate 1106, 504 h, read-out: DIZ
Blastomyces dermatitidis [33] = test: Antifungal activity against Blastomyces dermatitidis Gilchrist & Stokes isolate 1099 at 20 ug/ml after 2 weeks (reference value: 27 mm); assay type: functional; conditions: Gilchrist & Stokes isolate 1099, 336 h, read-out: DIZ
Blastomyces dermatitidis [34] = test: Antifungal activity against Blastomyces dermatitidis Gilchrist & Stokes isolate 1099 at 20 ug/ml after 3 weeks (reference value: 34 mm); assay type: functional; conditions: Gilchrist & Stokes isolate 1099, 504 h, read-out: DIZ
Blastomyces dermatitidis [35] = test: Antifungal activity against Blastomyces dermatitidis Gilchrist & Stokes isolate 1107 at 20 ug/ml after 2 weeks (reference value: 35 mm); assay type: functional; conditions: Gilchrist & Stokes isolate 1107, 336 h, read-out: DIZ
Histoplasma capsulatum [36] = test: Antifungal activity against Histoplasma capsulatum Darling isolate 1098 at 20 ug/ml after 3 weeks (reference value: 28 mm); assay type: functional; conditions: Darling isolate 1098, 504 h, read-out: DIZ
[37] = Gilchrist & Stokes isolate 1099, 168 h, read-out: DIZ
[38] = Gilchrist & Stokes isolate 1107, 168 h, read-out: DIZ

| Compound | zone of inhibition at 60 µg/mL (Blastomyces dermatitidis [1]) | zone of inhibition at 80 µg/mL (Histoplasma capsulatum [3]) | zone of inhibition at 60 µg/mL (Histoplasma capsulatum [4]) | zone of inhibition at 40 µg/mL (Histoplasma capsulatum [5]) | zone of inhibition at 10 µg/mL (Histoplasma capsulatum [6]) | zone of inhibition at 80 µg/mL (Histoplasma capsulatum [7]) | zone of inhibition at 10 µg/mL (Histoplasma capsulatum [8]) | zone of inhibition at 40 µg/mL (Blastomyces dermatitidis [13]) | zone of inhibition at 10 µg/mL (Blastomyces dermatitidis [14]) | zone of inhibition at 60 µg/mL (Blastomyces dermatitidis [15]) | zone of inhibition at 100 µg/mL (Blastomyces dermatitidis [21]) | zone of inhibition at 80 µg/mL (Blastomyces dermatitidis [22]) | zone of inhibition at 40 µg/mL (Blastomyces dermatitidis [23]) | zone of inhibition at 60 µg/mL (Histoplasma capsulatum [25]) | zone of inhibition at 40 µg/mL (Histoplasma capsulatum [26]) | zone of inhibition at 100 µg/mL (Histoplasma capsulatum [27]) | zone of inhibition at 40 µg/mL (Histoplasma capsulatum [28]) | zone of inhibition at 20 µg/mL (Histoplasma capsulatum [29]) | zone of inhibition at 100 µg/mL (Histoplasma capsulatum [30]) | further results |
| --- | --- | --- | --- | --- | --- | --- | --- | --- | --- | --- | --- | --- | --- | --- | --- | --- | --- | --- | --- | --- |
| C[C@@H]1[C@H](O)[C@@H](C)/C=C/C=C/C=C/C=C/C=C/C=C/C=C/[C@H](O[C@@H]2O[C@H](C)[C@@H](O)[C@H](N)[C@@H]2O)C[C@@H]2O[C@](O)(C[C@@H](O)C[C@@H](O)[C@H](O)CC[C@@H](O)C[C@@H](O)CC(=O)O[C@H]1C)C[C@H](O)[C@H]2C(=O)O [AMPHOTERICIN B] | 14 mm | 5 mm | 6 mm | 6 mm | 12 mm | 12 mm | 17 mm | 2 mm | 6 mm | 4 mm | 6 mm | 10 mm | 14 mm | 4 mm | 5 mm | 8 mm | 11 mm | 12 mm | 14 mm | zone of inhibition at 1 µg/mL (Histoplasma capsulatum [2]): 28 mm; Activity (Blastomyces dermatitidis [9]): Active; Activity (Blastomyces dermatitidis [10]): Active; Activity (Blastomyces dermatitidis [11]): Active; Activity (Blastomyces dermatitidis [12]): Active; zone of inhibition at 1 µg/mL (Blastomyces dermatitidis [16]): 19 mm; Activity (Blastomyces dermatitidis [17]): Active; Activity (Blastomyces dermatitidis [18]): inactive; Activity (Blastomyces dermatitidis [19]): inactive; Activity (Blastomyces dermatitidis [20]): inactive; Activity (Histoplasma capsulatum [24]): inactive |
| CS[C@@]1(C)CC[C@@H]2CCCCN2C1O (stereo partly drawn) | 40 mm | 10 mm | 10 mm | 10 mm | 21 mm | 26 mm | 26 mm | 26 mm | 28 mm | 32 mm | 31 mm | 29 mm | 33 mm | 9 mm | 9 mm | 15 mm | 19 mm | 18 mm | 30 mm | zone of inhibition at 20 µg/mL (Blastomyces dermatitidis [31]): 40 mm; zone of inhibition at 20 µg/mL (Histoplasma capsulatum [32]): 26 mm; zone of inhibition at 100 µg/mL (Blastomyces dermatitidis [9]; [37]): 13 mm; zone of inhibition at 80 µg/mL (Blastomyces dermatitidis [10]; [37]): 13 mm; zone of inhibition at 20 µg/mL (Blastomyces dermatitidis [11]; [37]): 15 mm; zone of inhibition at 60 µg/mL (Blastomyces dermatitidis [12]; Gilchrist & Stokes isolate 1099, 336 h, read-out: DIZ): 25 mm; zone of inhibition at 20 µg/mL (Blastomyces dermatitidis [33]): 26 mm; zone of inhibition at 20 µg/mL (Blastomyces dermatitidis [34]): 35 mm; zone of inhibition at 100 µg/mL (Blastomyces dermatitidis [17]; [38]): 16 mm; zone of inhibition at 40 µg/mL (Blastomyces dermatitidis [18]; [38]): 20 mm; zone of inhibition at 10 µg/mL (Blastomyces dermatitidis [19]; [38]): 20 mm; zone of inhibition at 20 µg/mL (Blastomyces dermatitidis [35]): 34 mm; zone of inhibition at 100 µg/mL (Histoplasma capsulatum [24]; Darling isolate 1098, 168 h, read-out: DIZ): 8 mm; zone of inhibition at 20 µg/mL (Histoplasma capsulatum [36]): 31 mm |
